Reference: ChEMBL document CHEMBL1150347, “A prodomain peptide of Plasmodium falciparum cysteine protease (falcipain-2) inhibits malaria parasite development” (J Med Chem, 2008)
Calls of active or inactive are those of the source. No cut-off for these calls is given here. Residues, ends and D or L forms follow the SMILES beside them.

Legend:
[1] = biological target: T1, Falcipain 2 (Plasmodium falciparum) (UniProt Q9N6S8); assay: Inhibition of Plasmodium falciparum 3D7 falcipain-2 in RBC assessed as Z-FR-AMC substrate hydrolysis by confocal microscopy relative to control; details: concentration not given here
T1 sequence (whole entry): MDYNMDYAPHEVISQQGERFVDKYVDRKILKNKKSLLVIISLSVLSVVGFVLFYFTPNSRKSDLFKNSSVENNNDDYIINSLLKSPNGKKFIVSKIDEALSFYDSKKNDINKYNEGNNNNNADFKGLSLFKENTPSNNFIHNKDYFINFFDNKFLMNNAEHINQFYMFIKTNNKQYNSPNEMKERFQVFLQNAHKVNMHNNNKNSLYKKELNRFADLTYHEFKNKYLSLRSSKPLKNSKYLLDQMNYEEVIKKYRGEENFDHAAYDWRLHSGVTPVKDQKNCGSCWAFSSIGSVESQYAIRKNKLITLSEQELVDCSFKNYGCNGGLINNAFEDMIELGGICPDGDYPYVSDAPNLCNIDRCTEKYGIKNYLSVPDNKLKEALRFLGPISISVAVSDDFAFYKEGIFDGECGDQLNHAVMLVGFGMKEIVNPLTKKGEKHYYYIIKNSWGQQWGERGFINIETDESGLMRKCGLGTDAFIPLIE
Procedure, shortened: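 3D7 cultures at 4-5% parasitemia given FITC-labelled peptide for 10 h at 24-28 h post-invasion. After washing in complete medium, Z-F-R-AMC added for 10 min. Confocal imaging: FITC excitation 488 nm, emission 505-530 nm; released AMC captured through a UV band-pass filter. Fluorescence averaged over selected whole parasites and compared with untreated infected cells.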

[2] = biological target: T1, Falcipain 2 (Plasmodium falciparum); assay: (§1) Inhibition of Plasmodium falciparum recombinant falcipain-2
Procedure, shortened: (§2)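 Refolded recombinant falcipain-2 at 200 nM, preincubated with peptide for 10 min at room temperature. Z-F-R-AMC then added at 7 µM in 100 mM sodium acetate pH 5.5 with 10 mM DTT. AMC release (ex 355/em 460 nm) followed for 30 min at room temperature. Km/Vmax from varied substrate; Ki from double-reciprocal plot; three experiments.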

[3] = test system: Plasmodium falciparum; assay: Growth inhibition as reduced parasitaemia at 24 hrs for Plasmodium falciparum 3D7 by Giemsa-stained smear counting; design: scale not given: the % may be the effect or the level left
[4] = test system: Plasmodium falciparum; assay: Growth inhibition at 24 hrs of Plasmodium falciparum 3D7 by [3H]hypoxanthine uptake; assay type: functional, organism-based
Procedure, shortened: (§3)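 Synchronized ring-stage P. falciparum-infected RBCs incubated 24 h with a range of peptide concentrations, with OVA peptide as control. About 1 µCi [3H]hypoxanthine added per well and cultures kept a further 24 h. Cells harvested and incorporated label counted by scintillation.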

[5] = test system: Plasmodium falciparum; assay: Growth inhibition at 24 hrs of Plasmodium falciparum 3D7 at 100 uM by [3H]hypoxanthine uptake; assay type: functional; procedure, shortened: as §3
[6] = biological target: T1, Falcipain 2 (Plasmodium falciparum); assay: Inhibition of Plasmodium falciparum falcipain-2 in RBC assessed as hemoglobin degradation after 24 hrs by SDS-PAGE
Procedure, shortened: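 Ring-stage P. falciparum treated 24 h. Infected RBCs lysed with 0.15% saponin in PBS on ice for 10 min, then washed three times with cold PBS. About 1 × 10^6 parasites per lane run on 15% SDS-PAGE in Laemmli buffer; Coomassie staining used to look for undigested hemoglobin.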

[7] = test system: Plasmodium falciparum; assay: Growth inhibition after 10 hrs of Plasmodium falciparum expressing KAHRP-His-GFP at 100 uM; assay type: functional, organism-based
Procedure, shortened: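 KAHRP(-His)-GFP transgenic line, kept on 0.25 nM WR99210, sorbitol-synchronized, cultured in human RBCs (4% hematocrit) in RPMI. Peptide added at the ring stage. GFP fluorescence imaged after 3 h and 10 h of treatment, with bright field and DAPI; growth arrest read as loss of GFP signal.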

[8] = biological target: T2, Falcipain 2 (Plasmodium falciparum, UniProt Q9N6S8); assay: as §1; procedure, shortened: as §2
T2 sequence (Q9N6S8 whole entry): T1 sequence (whole entry)

[9] = test system: Plasmodium falciparum; assay: Growth inhibition as merozoite release after 36 hrs in Plasmodium falciparum infected erythrocytes; assay type: functional, organism-based
[10] = test system: Plasmodium falciparum; assay: Growth inhibition as abnormal food vacuole formation after 36 hrs in Plasmodium falciparum trophozoite infected erythrocytes; assay type: functional, organism-based
[11] = test system: Plasmodium falciparum; assay: Inhibition of Plasmodium falciparum recombinant falcipain-1
Procedure, shortened: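 Active recombinant falcipain-1 incubated with prodomain peptide; protease activity read as fluorescence from Z-FR-AMC cleavage at pH 5.5, followed over 30 min. Three independent sets of experiments.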

CC[C@H](C)[C@H](NC(=O)[C@H](Cc1ccccc1)NC(=O)[C@H](CCSC)NC(=O)[C@H](Cc1ccc(O)cc1)NC(=O)[C@H](Cc1ccccc1)NC(=O)[C@H](CCC(N)=O)NC(=O)[C@H](CC(N)=O)NC(=O)[C@@H](NC(=O)[C@H](Cc1cnc[nH]1)NC(=O)[C@H](CCC(=O)O)NC(=O)[C@H](C)NC(=O)[C@H](CC(N)=O)NC(=O)[C@H](CC(N)=O)NC(=O)[C@H](CCSC)NC(=O)[C@H](CC(C)C)NC(=S)Nc1cccc2c1C(=O)OC21c2ccccc2Oc2cc(O)ccc21)[C@@H](C)CC)C(=O)O (some centres not stated)
inhibition [1]: 50%

CC[C@H](C)[C@H](NC(=O)[C@H](Cc1ccccc1)NC(=O)[C@@H](NC(=O)[C@H](Cc1ccc(O)cc1)NC(=O)[C@H](Cc1ccccc1)NC(=O)[C@H](CCC(N)=O)NC(=O)[C@H](CC(N)=O)NC(=O)[C@@H](NC(=O)[C@H](Cc1c[nH]cn1)NC(=O)[C@H](CCC(=O)O)NC(=O)[C@@H](NC(=O)[C@H](CC(N)=O)NC(=O)[C@H](CC(N)=O)NC(=O)[C@H](CCSC)NC(=O)[C@@H](N)CC(C)C)C(C)C)[C@@H](C)CC)[C@@H](C)O)C(=O)O (H-LMNNVEHINQFYTFI-OH)
Activity [2]: Active

CC[C@H](C)[C@H](NC(=O)[C@H](CCSC)NC(=O)[C@H](Cc1ccc(O)cc1)NC(=O)[C@H](Cc1ccccc1)NC(=O)[C@H](CCC(N)=O)NC(=O)[C@H](CC(N)=O)NC(=O)[C@@H](NC(=O)[C@H](Cc1cnc[nH]1)NC(=O)[C@H](CCC(=O)O)NC(=O)[C@H](C)NC(=O)[C@H](CC(N)=O)NC(=O)[C@H](CC(N)=O)NC(=O)[C@H](CCSC)NC(=O)[C@H](CC(C)C)NC(=O)[C@H](CCCCN)NC(=O)[C@H](CCCCN)NC(=O)[C@H](Cc1c[nH]c2ccccc12)NC(=O)[C@H](CCCCN)NC(=O)[C@H](CCSC)NC(=O)[C@H](CCCNC(=N)N)NC(=O)[C@H](CCCNC(=N)N)NC(=O)[C@H](CC(N)=O)NC(=O)[C@H](CCC(N)=O)NC(=O)[C@H](Cc1ccccc1)NC(=O)[C@H](Cc1c[nH]c2ccccc12)NC(=O)[C@@H](NC(=O)[C@H](CCCCN)NC(=O)[C@@H](NC(=O)[C@H](CCC(N)=O)NC(=O)[C@@H](N)CCCNC(=N)N)[C@@H](C)CC)[C@@H](C)CC)[C@@H](C)CC)C(=O)O (H-RQIKIWFQNRRMKWKKLMNNAEHINQFYMI-OH)
Activity [3]: 50%

CC[C@H](C)[C@H](N)C(=O)N[C@@H](CO)C(=O)N[C@@H](CCC(N)=O)C(=O)N[C@@H](C)C(=O)N[C@H](C(=O)N[C@@H](Cc1cnc[nH]1)C(=O)N[C@@H](C)C(=O)N[C@@H](C)C(=O)N[C@@H](Cc1cnc[nH]1)C(=O)N[C@@H](C)C(=O)N[C@@H](CCC(=O)O)C(=O)N[C@H](C(=O)N[C@@H](CC(N)=O)C(=O)N[C@@H](CCC(=O)O)C(=O)N[C@@H](C)C(=O)NCC(=O)N[C@@H](CCCNC(=N)N)C(=O)O)[C@@H](C)CC)C(C)C [ovalbumin peptide] (H-ISQAVHAAHAEINEAGR-OH)
Activity [4]: inactive
Activity [2]: inactive
inhibition at 100 µM [5]: 80%

CC(C)C[C@H](NC(=O)[C@H]1O[C@@H]1C(=O)O)C(=O)NCCCCN=C(N)N
Activity [6]: Active

CSCC[C@H](NC(=O)[C@H](CC(N)=O)NC(=O)[C@@H](NC(=O)[C@H](CCCCN)NC(=O)[C@H](Cc1c[nH]cn1)NC(=O)[C@H](C)NC(=O)[C@H](CC(N)=O)NC(=O)[C@H](CCC(N)=O)NC(=O)[C@H](CC(C)C)NC(=O)[C@H](Cc1ccccc1)NC(=O)[C@@H](NC(=O)[C@H](CCC(N)=O)NC(=O)[C@H](Cc1ccccc1)NC(=O)[C@H](CCCNC(=N)N)NC(=O)[C@H](CCC(=O)O)NC(=O)[C@H](CCCCN)NC(=O)[C@H](CCSC)NC(=O)[C@@H](N)CCC(=O)O)C(C)C)C(C)C)C(=O)N[C@@H](Cc1c[nH]cn1)C(=O)N[C@@H](CC(N)=O)C(=O)O (H-EMKERFQVFLQNAHKVNMHN-OH)
Activity [4]: inactive

CC(C)C[C@H](NC(=O)[C@H](Cc1ccccc1)NC(=O)[C@@H](NC(=O)[C@H](CCC(N)=O)NC(=O)[C@H](Cc1ccccc1)NC(=O)[C@@H](N)CCCNC(=N)N)C(C)C)C(=O)N[C@@H](CCC(N)=O)C(=O)N[C@@H](CC(N)=O)C(=O)N[C@@H](C)C(=O)N[C@@H](Cc1c[nH]cn1)C(=O)N[C@@H](CCCCN)C(=O)N[C@H](C(=O)O)C(C)C (H-RFQVFLQNAHKV-OH)
Activity [4]: inactive

CC[C@H](C)[C@H](NC(=O)[C@H](Cc1ccccc1)NC(=O)[C@H](CCSC)NC(=O)[C@H](Cc1ccc(O)cc1)NC(=O)[C@H](Cc1ccccc1)NC(=O)[C@H](CCC(N)=O)NC(=O)[C@H](CC(N)=O)NC(=O)[C@@H](NC(=O)[C@H](Cc1c[nH]cn1)NC(=O)[C@H](CCC(=O)O)NC(=O)[C@H](C)NC(=O)[C@H](CC(N)=O)NC(=O)[C@H](CC(N)=O)NC(=O)[C@H](CCSC)NC(=O)[C@@H](N)CC(C)C)[C@@H](C)CC)C(=O)O (H-LMNNAEHINQFYMFI-OH)
Activity [7]: Active
Ki [8]: 3.8 µM
Activity [9]: Active
Activity [10]: Active
Activity [11]: inactive
Activity [3]: 50%
Activity [6]: Active
inhibition at 100 µM [5]: 50%
